Laboratory results taken from ChEMBL document CHEMBL1126267, “A novel synthesis and potent antiinflammatory activity of 4-hydroxy-2(1H)-oxo-1-phenyl-1,8-naphthyridine-3-carboxamides” (1992).

Legend:
Type in all cases: functional
Settings in all cases: route oral
[1] = system: Rattus norvegicus; assay: Inhibition of Zymosan-induced rat's paw edema(ZPE) after peroral administration of 100 mg/kg dose.
Summary of the method: (§1)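 Male Wistar rats (about 150 g) were dosed orally with compound suspended in 5% arabic gum, 1 h before a subplantar hind-paw injection of 0.1 mL saline. The irritant was 1% zymosan for 33 or 1% λ-carrageenin for 34. Paw volume was measured by plethysmograph before dosing and at 4 h (zymosan) or 3 h (carrageenin). Swelling is relative to initial volume, as mean ± SEM. % inhibition is versus the control group's mean swelling.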

[2] = system: Rattus norvegicus; assay: Compound was tested for the inhibition of rat reversed passive Arthus pleurisy after peroral administration of 100 mg/kg dose at 4.4*10e6 no of cells with 5.72*10e6 cells of control
Summary of the method: (§2)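 Male Wistar rats (about 250 g) under ether received 0.2 mL rabbit anti-egg-albumin antiserum intrapleurally. Thirty min later they got 15 mg EA/100 g body weight in 0.1 mL saline iv. Compounds were given orally beforehand. Rats were killed 4.5 h after induction and the thoracic cavity rinsed with 5 mL saline. Exudate volume and infiltrated cell count were read as mean ± SE. % inhibition is versus control.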

[3] = system: Rattus norvegicus; assay: Compound was tested for the inhibition of rat reversed passive Arthus pleurisy after peroral administration of 100 mg/kg dose at 0.71 mL of exudate volume with 0.84 mL of control (injected intrapleurally)
Summary of the method: (§3)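 Male Wistar rats (about 250 g) were given compound orally before the antiserum. Under ether anesthesia, 0.2 mL rabbit anti-egg albumin antiserum was injected intrapleurally. After 30 min, egg albumin (15 mg/100 g body weight in 0.1 mL saline) was given iv. Rats were killed 4.5 h later and the thoracic cavity was rinsed with 5 mL saline. Exudate volume and infiltrated cell number were measured, with inhibition % versus controls as mean ± SEM.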

[4] = system: Rattus norvegicus; assay: Antiinflammatory activity on Carrageenan rat's paw edema(CPE) after peroral administration of 100 mg/kg dose with control swelling of 64.2%
[5] = system: Rattus norvegicus; assay: Antiinflammatory activity on Zymosan-induced rat's paw edema(ZPE) after peroral administration of 100 mg/kg dose with control swelling of 71.7%
Summary of the method: (§4)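 Male Wistar rats weighing about 150 g were dosed orally with compound suspended in 5% arabic gum. 1 h later, 1% zymosan in 0.1 mL saline was injected subplantarly into the hind paw. Paw volume was measured by plethysmograph before dosing and 4 h after zymosan, with edema as the volume difference. Inhibition % was derived from mean swelling versus the control group.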

[6] = system: Rattus norvegicus; assay: Inhibition of carrageenan-induced rat's paw edema (CPE) after peroral administration of 100 mg/kg dose.; summary of the method: as §1
[7] = system: Rattus norvegicus; assay: Antiinflammatory activity on Carrageenan rat's paw edema(CPE) after peroral administration of 100 mg/kg dose with control swelling of 73.7%
[8] = system: Rattus norvegicus; assay: Compound was tested for the inhibition of rat reversed passive Arthus pleurisy after peroral administration of 100 mg/kg dose at 0.58 mL of exudate volume with 0.82 mL of control (injected intrapleurally); summary of the method: as §3
[9] = system: Rattus norvegicus; assay: Antiinflammatory activity on Zymosan-induced rat's paw edema(ZPE) after peroral administration of 100 mg/kg dose with control swelling of 72.9%; summary of the method: as §4
[10] = system: Rattus norvegicus; assay: Compound was tested for the inhibition of rat reversed passive Arthus pleurisy after peroral administration of 100 mg/kg dose at 3.44*10e6 no of cells with 7.4*10e6 cells of control; summary of the method: as §2
[11] = system: Rattus norvegicus; assay: Compound was tested for the inhibition of rat reversed passive Arthus pleurisy after peroral administration of 100 mg/kg dose at 4.81*10e6 no of cells with 5.72*10e6 cells of control; summary of the method: as §2
[12] = system: Rattus norvegicus; assay: Antiinflammatory activity on Carrageenan rat's paw edema(CPE) after peroral administration of 100 mg/kg dose with control swelling of 68.1%
[13] = system: Rattus norvegicus; assay: Antiinflammatory activity on Zymosan-induced rat's paw edema(ZPE) after peroral administration of 100 mg/kg dose with control swelling of 62.8%; summary of the method: as §4

Compound: COc1ccccc1NC(=O)c1c(O)c2cccnc2n(-c2ccccc2)c1=O
- inhibition in vivo at 100 mg/kg [1]: 8.1%
- inhibition in vivo at 100 mg/kg [2]: 26.8%
- inhibition in vivo at 100 mg/kg [3]: 16.7%
- Swelling [4]: 70.7%
- Swelling [5]: 65.9%
- inhibition in vivo at 100 mg/kg [6]: -10.1%

Compound: O=C(NCc1cccnc1)c1c(O)c2cccnc2n(-c2ccccc2)c1=O
- Swelling [7]: 62.8%
- inhibition in vivo at 100 mg/kg [1]: 25.5%
- inhibition in vivo at 100 mg/kg [8]: 29.3%
- Swelling [9]: 54.3%
- inhibition in vivo at 100 mg/kg [10]: 53.5%
- inhibition in vivo at 100 mg/kg [6]: 14.7%

Compound: O=C(Nc1ccc([N+](=O)[O-])cc1)c1c(O)c2cccnc2n(-c2ccccc2)c1=O
- inhibition in vivo at 100 mg/kg [1]: -7.6%
- inhibition in vivo at 100 mg/kg [3]: 16.7%
- inhibition in vivo at 100 mg/kg [11]: 18.5%
- Swelling [12]: 85.7%
- Swelling [13]: 67.6%
- inhibition in vivo at 100 mg/kg [6]: -25.8%
